Lipid droplet – modulators of hepatic lipid droplet formation; AID 1656; AML12 mouse hepatocytes, oleate lipid droplets, BODIPY imaging; 240,000 tested, 0.4% active; inhibition, % at 6.5 µM;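 active means lipid droplet intensity inhibited by at least 50%, with more than 500 cells counted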
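Test system: AML12 mouse liver cells; schedule: overnight exposure; technique: high-content imaging of BODIPY-stained droplets and DAPI nuclei; read-out: % inhibition of corrected integrated BODIPY droplet signal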
SR-BI HDL uptake – blocks mouse SR-BI lipid uptake from DiI-HDL; inhibition, % at 12.5 µM; ldlA[mSR-BI] CHO cells, DiI-HDL uptake fluorescence, 3 h; Q61009; AID 488896; 320,000 tested, 0.96% active;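 active means mean replicate inhibition of at least 70% and a set share of replicates each scoring 70 or more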;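 further: 0% = median of neutral control wells and 100% = median of positive control wells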
SR-BI uptake up – enhances SR-BI lipid uptake from DiI-HDL; CHO ldlA[mSR-BI] cells, DiI-HDL uptake fluorescence, 3 h; 100 = double the neutral-control signal; 320,000 tested, 0.096% active; activation, % at 12.5 µM;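 active means mean replicate activation of at least 60% and every replicate at or above 60%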;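 further: 0% = median plate neutral-control signal and 100% = twice that signal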
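Test system: SR-BI-overexpressing, LDLR-lacking CHO cells. Measured by: DiI fluorescence, bottom read. Medium: Ham's F12 with 0.5% BSA, HEPES 25 mM, pH 7.4. Timing: 3 h uptake period with compound, 37 °C.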
Yeast superoxide – yeast age-related superoxide inhibition as caloric restriction mimetic; S. cerevisiae aged cells, superoxide DHE fluorescence; stronger effect = lower value; superoxide response (% of plate mean), % at 10 µM; 330,000 tested, 0.18% active; AID 2690;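 active means superoxide response under a set limit, about three screen SD below normal, cut at about 65% in these data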;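 further: yeast aged for seven days with compound at 30 °C before DHE staining; 100% = average MFI of all compound-treated wells on the plate with controls excluded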
SMARCA2 act – SMARCA2 function activation, primary screen | AID 652017 | activation, % at 9.1 µM | MG213 cells, MMTV-luciferase reporter, dexamethasone, overnight | 370,000 tested, 1% active; in the data active means activation above about 7.8%;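 further: 0% = vehicle wells and 100% = reference activator wells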
AHR activator – human AHR activation; AHR-responsive luciferase reporter cells, luminescence; P35869; AID 2796; activation, % at 5 µM; 320,000 tested, 2.5% active; in the data active means activation above about 47%;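 further: 0% = vehicle wells and 100% = reference agonist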
Target sequence (P35869 whole entry, looked up): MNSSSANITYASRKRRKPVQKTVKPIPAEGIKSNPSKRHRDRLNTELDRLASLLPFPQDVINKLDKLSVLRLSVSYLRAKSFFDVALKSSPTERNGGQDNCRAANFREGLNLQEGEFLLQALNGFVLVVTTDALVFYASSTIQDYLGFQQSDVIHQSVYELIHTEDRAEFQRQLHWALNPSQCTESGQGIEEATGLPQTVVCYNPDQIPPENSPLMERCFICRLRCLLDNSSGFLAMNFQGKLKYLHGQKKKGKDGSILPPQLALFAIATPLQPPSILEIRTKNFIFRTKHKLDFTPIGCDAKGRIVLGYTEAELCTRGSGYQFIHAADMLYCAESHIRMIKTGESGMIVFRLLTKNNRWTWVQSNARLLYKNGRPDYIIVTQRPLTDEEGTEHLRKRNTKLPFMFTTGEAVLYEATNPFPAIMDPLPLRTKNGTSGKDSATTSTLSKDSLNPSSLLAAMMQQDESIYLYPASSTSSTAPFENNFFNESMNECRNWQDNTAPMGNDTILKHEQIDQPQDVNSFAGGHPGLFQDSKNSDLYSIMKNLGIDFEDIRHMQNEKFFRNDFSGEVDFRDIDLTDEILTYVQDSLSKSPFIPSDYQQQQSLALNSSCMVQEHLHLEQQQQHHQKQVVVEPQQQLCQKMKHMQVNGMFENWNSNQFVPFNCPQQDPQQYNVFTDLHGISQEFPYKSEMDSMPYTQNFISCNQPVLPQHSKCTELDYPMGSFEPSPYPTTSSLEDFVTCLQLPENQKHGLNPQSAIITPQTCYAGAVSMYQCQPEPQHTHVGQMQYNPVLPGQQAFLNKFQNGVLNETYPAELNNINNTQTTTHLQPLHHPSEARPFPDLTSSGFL
Lipid drop inh – hepatic lipid droplet formation inhibition, confirmed | shares compounds with Lipid droplet | AID 463183 | inhibition, % at 5.2 µM | AML12 mouse hepatocytes, BODIPY lipid droplet imaging; droplets induced with 100 µM oleic acid | 870 tested, 65% active;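 active means inhibition of lipid droplet metric at least 50%, with more than 300 cells in each of four replicates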;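 further: plate controls were DMSO with oleic acid for no effect and 5 µM Triacsin-C for full effect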
AML12 tox img – AML12 hepatocyte cytotoxicity (counter-screen). z-score at 5 µM. 870 tested, 3% active. AML12 mouse hepatocytes, DAPI nuclear morphology cytotoxicity imaging; stronger effect = higher value; cells fed 100 µM oleate overnight. shares compounds with Lipid droplet; in the data active means z-score above about 6.3;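 further: compound exposure lasted overnight at 37 °C before fixation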
AML12 tox ATP – confirmation of cytotoxicity in AML12 mouse hepatocytes; shares compounds with Lipid droplet; AML12 mouse hepatocyte viability, ATP luminescence; cells loaded with 100 µM oleic acid; cytotoxicity, % at 50 µM; 530 tested, under 10 active;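 active means cytotoxicity above 50% in each of four replicates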;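 further: compound exposure lasted overnight at 37 °C before the ATP read; 0% = DMSO-treated cells and 100% = wells with no cells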
The depositor's hits bear a star; x = no result shown. Shown are actives, neighbours in structure and some others; about 4.3% of the full set was active somewhere.

SMILES	Lipid droplet	SR-BI HDL uptake	SR-BI uptake up	Yeast superoxide	SMARCA2 act	AHR activator	Lipid drop inh	AML12 tox img	others
CCOC(=O)N1C(=O)C[C@](Sc2ccc(OC)cc2)(C(=O)N2CCN(C(C)=O)CC2)[C@H]1c1ccc(OC)cc1	x	x	x	x	-3.0	x	x	x
CC1=C(C(=O)OCC2CCCO2)C(c2ccc(Cl)c(Cl)c2)NC(=O)N1 (configuration not stated)	57.1*	-18.9	18.9	97.7	-1.1	0.2	35.2	-0.645
CCOCCCNC(=O)C1CCN(Cc2ccc(OCc3ccccc3)c(OC)c2)CC1	-9.4	8.5	-8.5	102.0	0.7	2.4	x	x
FC(F)(F)c1ccccc1C(C#Cc1ccccc1)NCc1ccc2c(c1)OCO2 (configuration not stated)	x	x	x	x	-3.8	x	x	x
COc1ccc(/C(C)=N/NC(=O)Cc2cc(=O)[nH][nH]2)cc1OC	x	x	x	x	-1.0	x	x	x
C/C(=N\N=C(/N)c1nonc1N)c1ccc2c(c1)OCO2	66.0*	25.4	-25.4	101.4	5.3	5.5	27.0	0.381
COCCCN1C(=O)[C@H](CC(=O)NCCc2ccccc2OC)[C@]2(C(=O)OC)CCCCC=C12	x	x	x	x	-0.4	x	x	x
Cc1ccc(NC(=O)CN(C)CC(=O)Nc2ccc(N3CCOCC3)cc2)c(C)c1	52.8*	2.7	-2.7	86.1	-4.2	2.6	83.7*	-0.995
CC(C)N(C)Cc1nnnn1CC(=O)N(C)Cc1cccc(Cl)c1	-1.6	-1.5	1.5	103.9	-1.6	-0.8	x	x
COc1ccccc1Nc1ccc(NS(=O)(=O)c2ccc(C(C)=O)cc2)cc1	99.2*	15.2	-15.2	100.4	-2.7	5.7	93.7*	0.789
Cc1ccc(NC(=O)CN(C)S(=O)(=O)c2cccs2)c(Br)c1	63.3*	14.8	-14.8	100.5	-1.8	-2.7	20.1	-0.333
S=c1[nH]nc(-c2cc(-c3ccco3)[nH]n2)n1-c1ccccc1Cl	x	18.9	-18.9	105.3	-2.1	5.7	x	x
CCOC(=O)C1(Cc2ccc(OC)cc2)CCN(C(=O)c2cc(C)on2)CC1	-3.4	-6.0	6.0	79.7	-0.1	4.8	x	x
CCSc1n[nH]c(=O)n1C	x	x	x	x	-3.6	x	x	x
O=C(Nc1nc2ncccn2c1-c1ccccc1)c1ccc(F)cc1	x	x	x	x	-2.3	x	x	x
Cc1noc(C)c1C(=O)Nc1ccc(F)cc1F	55.3*	23.1	-23.1	98.5	2.8	-4.5	27.7	-0.471
C[C@@H]1CN([C@@H](C)CO)C(=O)CCCn2cc(nn2)CO[C@H]1CN(C)C(=O)Nc1cccc(C(F)(F)F)c1	x	x	x	x	0.2	x	x	x
COc1ccc(-n2c(=O)c3ccccc3n(CC(=O)Nc3cc(C)on3)c2=O)cc1OC	52.1*	-22.7	22.7	98.1	1.4	0.2	30.7	-0.626
CCOc1ccc(C(=O)NCC(=O)NC(C)CCc2ccccc2)cc1OCC (configuration not stated)	75.3*	16.7	-16.7	84.5	-1.7	x	106.0*	1.08	AML12 tox ATP=16.0
N=c1n(CC(=O)c2ccc([N+](=O)[O-])cc2)c2ccccc2n1Cc1ccccc1	-29.2	14.9	-14.9	94.6	-1.6	1.9	x	x
CCN(CC)c1ccc(NC(=O)CCc2nnc3ccc(N4CCCC4)nn23)c(C)c1	71.9*	1.0	-1.0	79.0	-0.1	-0.8	97.8*	-0.657	AML12 tox ATP=13.5
CSc1ccc(/C=N/NC(=O)c2ccc(C)c(C)c2)cc1	-0.7	-8.6	8.6	104.0	0.1	15.0	x	x
CCCCOc1ccc(NC(=O)Cn2c(=O)ccc3c(C)cc(C)nc32)cc1	66.3*	16.4	-16.4	86.2	-1.8	3.1	91.3*	-0.133	AML12 tox ATP=10.1
CC(=O)n1cc([C@@H]2C=C(C(=O)Nc3ccccc3)O[C@H](OCc3ccc(CO)cc3)C2)c2ccccc21	-1.2	28.0	-28.0	102.8	0.2	21.5	x	x
COc1ccc(Nc2nc(NN)nc(Nc3ccc(OC)cc3)n2)cc1	-0.5	-1.8	1.8	103.8	-1.7	13.9	x	x
SMILES	Lipid droplet	SR-BI HDL uptake	SR-BI uptake up	Yeast superoxide	SMARCA2 act	AHR activator	Lipid drop inh	AML12 tox img	others
COc1ccccc1NC1=C(N2CCCCC2)C(=O)c2ccccc2C1=O	68.9*	20.6	-20.6	134.3	x	32.9	39.6	-0.26
COCCN(CCOC)c1nc(-c2ccc(C)cc2)nc2ccccc12	-2.0	32.9	-32.8	92.1	3.4	32.3	x	x
Cc1ccccc1Nc1nnc(SCc2cc(=O)n3ccsc3n2)s1	x	-3.7	3.7	107.7	-3.3	5.9	x	x
COC(=O)c1ccc(S(=O)(=O)N2CCC(NC(=O)Cc3cccc(C)c3)CC2)cc1	x	x	x	x	1.4	x	x	x
Cc1ccc(-n2c(SCC(=O)Nc3ccc(S(=O)(=O)Nc4nccs4)cc3)nnc2-c2cccs2)cc1	x	x	x	x	-1.0	x	x	x
O=C(N[C@H](C(=O)N1CCC[C@H]1C(=O)NCCc1ccccc1Cl)c1ccccc1)C1CCCC1	x	x	x	x	-2.9	x	x	x
CCOc1c2ccc(C(=O)NC3CCCc4ccccc43)cc2nn1C (configuration not stated)	x	17.5	-17.5	98.6	1.8	5.0	x	x
COC(=O)c1cc2c(c3c4cc(F)ccc4n(S(=O)(=O)c4ccc(C)cc4)c13)C(=O)N(Cc1ccc(N(C)C)cc1)C2	x	x	x	x	-0.7	x	x	x
CCOc1ccc(CCNC(=O)C2CCN(S(=O)(=O)N3CCCCC3)CC2)cc1OCC	107.9*	29.2	-29.2	119.2	-1.3	0.4	105.1*	-0.364
Oc1ccc(N=Nc2cccc(C(F)(F)F)c2)cc1C=Nc1ccc(N2CCOCC2)cc1	57.6*	21.8	-21.8	96.2	1.5	5.4	40.5	-0.229
Cc1ccc(/C=C/C(=O)NCC2COc3ccccc3O2)o1 (configuration not stated)	52.9*	11.5	-11.5	89.0	-0.3	5.1	17.8	-0.283
CCOc1ccccc1N1CCN(C(=O)NCc2ccc(C)cc2)CC1	65.1*	-11.0	11.0	80.8	1.9	0.4	41.2	0.475	AML12 tox ATP=6.5
CN(C1=C(N2CCCCC2)C(=O)c2ccccc2C1=O)c1ccccc1	78.7*	3.7	-3.7	116.0	-5.5	18.6	113.5*	0.756	AML12 tox ATP=11.4
Cc1ccc(-c2cc(-c3c(C)nn(C)c(=O)c3N)[nH]n2)cc1	56.2*	5.7	-5.7	95.7	1.7	4.8	78.6*	-0.359
CS(=O)(=O)N(Cc1ccc(Cl)cc1)c1ccc(C(=O)N/N=C/c2cc3ccccc3nc2Cl)cc1	64.2*	0.5	-0.5	92.8	-1.1	-1.4	105.9*	-0.459	AML12 tox ATP=0.7
C#CCCC(=O)O[C@H]1CCC[C@@]2(C(=O)N(Cc3ccccc3)c3ccccc32)[C@H]1NC(=O)CCc1ccccc1	x	x	x	x	-2.8	x	x	x
CCOC(=O)N1CCN(C(=O)CSCC(=O)Nc2nc(-c3ccc(-c4ccccc4)cc3)cs2)CC1	81.9*	85.4*	-85.4	114.1	-1.4	-8.5	76.3*	0.127	AML12 tox ATP=41.6

Screening results as filed in PubChem.
